Measurements reported in ChEMBL document CHEMBL1121891, “Structure--activity relationship in cinnamamides. 3. Synthesis and anticonvulsant activity evaluation of some derivatives of (E)- and (Z)-m-(trifluoromethyl)cinnamamide” (J Med Chem, 1981).
Calls of active or inactive are those of the source. No cut-off for these calls is given here.

Tests used:
[1] = tested on: Mus musculus; assay: Compound was evaluated for loss of righting reflex after peroral administration; type: functional
Outline: (§1)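 Irwin observational test in fasted male albino mice given oral suspensions in 0.5% methocel by gavage. Doses were 25, 50, 100, 200, 400 and 800 mg/kg, with signs checked up to 6 h. The value is the dose giving 50% of maximal effect, interpolated graphically from the log dose/peak effect curve.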

[2] = tested on: Mus musculus; assay: Compound was evaluated for positional passivity after peroral administration; type: functional; outline: as §1
[3] = tested on: Mus musculus; assay: Locomotor activity reduction after peroral administration; type: functional; outline: as §1
[4] = Lethal dose after peroral administration; type: toxicity, organism-based; settings: mouse, in vivo, po
[5] = tested on: Mus musculus; assay: Compound was evaluated for anticonvulsant activity in mouse after peroral administration.; type: functional; settings: po
Outline: (§2)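 Male albino mice (Icem-CET, SPF Caw), 17–22 g, fasted 9 h; compounds suspended in 0.5% methocel and given by gavage at 0.2 mL/10 g. Antagonism of pentylenetetrazole seizures was scored in groups of 20 per dose, at four or five doses per compound. ED50 was derived by probit analysis with p = 0.05 fiducial limits. Inactives were tested at a single screening dose.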

[6] = tested on: Mus musculus; assay: Compound was evaluated for minimum effective dose of clonic-type convulsions after peroral administration; E denotes absent from 25-800 mg/Kg; type: functional, organism-based
Outline: (§3)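 Fasted male albino mice received oral suspensions in 0.5% methocel by gavage at 25–800 mg/kg during Irwin-type behavioral observation, followed up to 6 h. The value is the minimum effective dose producing clonic-type convulsions.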

[7] = tested on: Mus musculus; assay: Compound was evaluated for tremors after peroral administration; type: functional; outline: as §1
[8] = tested on: Mus musculus; assay: Compound was evaluated for positional passivity after peroral administration; E denotes absent from 25-800 mg/Kg; type: functional, organism-based; outline: as §1
[9] = tested on: Mus musculus; assay: Compound was evaluated for tremors after peroral administration; E denotes absent from 25-800 mg/Kg; type: functional, organism-based; outline: as §1
[10] = tested on: Mus musculus; assay: Compound was evaluated for anticonvulsant activity in mouse after peroral administration; IA is inactive at screening dose; type: functional, organism-based; outline: as §2
[11] = tested on: Mus musculus; assay: Compound was evaluated for minimum effective dose of clonic-type convulsions after peroral administration; type: functional; settings: po, read-out: MED; outline: as §3
[12] = tested on: Mus musculus; assay: Compound was evaluated for anticonvulsant activity in mouse after peroral administration; inactive at screening dose 100 mg/kg; type: functional, organism-based; design: dose 100 mg/kg; outline: as §2
[13] = tested on: Mus musculus; assay: Compound was evaluated for anticonvulsant activity in mouse after peroral administration; Not checked; type: functional, organism-based
[14] = tested on: Mus musculus; assay: Compound was evaluated for anticonvulsant activity in mouse after peroral administration; IA is Inactive at the screening dose; type: functional, organism-based; outline: as §2
[15] = tested on: Mus musculus; assay: Compound was evaluated for positional passivity after peroral administration; H denotes absent from 25-800 mg/Kg; type: functional, organism-based; outline: as §1

| SMILES | Reflex [1] [mg/kg] | Passivity [2] [mg/kg] | Locomotor activity [3] [mg/kg] | LD50 [4] [mg/kg] | ED50 [5] [mg/kg] | other results |
| --- | --- | --- | --- | --- | --- | --- |
| C=CCNC(=O)/C(C)=C/c1ccccc1 | 150 | 280 | 200 | 600 | 53.8 |  |
| C=CCNC(=O)/C=C(\C)c1ccccc1 | 150 | 250 | 150 | 450 | 65.8 |  |
| C/C(C(=O)NC1CC1)=C(/C)c1cccc(C(F)(F)F)c1 | 100 | 180 | 80 | 140 | 17.4 |  |
| C/C(C(=O)NC1CC1)=C(\C)c1ccc(Cl)cc1 |  |  | 170 |  | 36.3 | MED [6]: Absent; Reflex [7]: 600 mg/kg; Passivity [8]: Absent |
| CCC1(c2ccccc2)C(=O)N=C([O-])NC1=O.[Na+] (stereo unspecified) [PHENOBARBITAL SODIUM] | 110 | 180 | 180 |  | 6.1 |  |
| C#CCNC(=O)/C(C)=C(\C)c1ccc(Cl)cc1 | 200 | 400 | 60 |  | 10.6 |  |
| O=C(/C=C/c1cccc(C(F)(F)F)c1)NC1CC1 | 100 | 400 | 100 | 700 | 9.6 |  |
| NC(=O)/C=C/c1cccc(C(F)(F)F)c1 | 70 | 200 | 70 | 600 | 23.2 |  |
| C=CCNC(=O)/C(C)=C(\C)c1ccc(Cl)cc1 | 70 | 90 | 70 | 300 | 18.6 |  |
| C/C(C(N)=O)=C(\C)c1ccccc1 |  | 800 | 400 | > 800 |  | MED [6]: Absent; Tremors [9]: Absent; ED50 [10]: inactive |
| C=CCNC(=O)/C=C/c1ccccc1 | 150 | 280 | 150 | 300 | 52.4 |  |
| C/C(C(=O)NC1CC1)=C(\C)c1cccc(C(F)(F)F)c1 |  |  | 800 | > 800 | 65.5 | MED [6]: Absent; Tremors [9]: Absent; Passivity [8]: Absent |
| C/C(C(N)=O)=C(\C)c1cccc(C(F)(F)F)c1 |  | 250 | 180 | 600 | 32.2 | MED [6]: Absent; Tremors [9]: Absent |
| C/C(=C\c1cccc(C(F)(F)F)c1)C(=O)NC1CC1 | 150 | 400 | 120 | 700 | 24.1 |  |
| C/C(C(=O)NC1CC1)=C(\C)c1ccccc1 |  |  | 400 | 600 |  | minimal effective dose [11]: 400 mg/kg; ED50 [12]: inactive; Reflex [7]: 300 mg/kg; Passivity [8]: Absent |
| C/C(=C\c1cccc(C(F)(F)F)c1)C(N)=O | 150 | 250 | 50 | 800 | 22.4 |  |
| C/C(C(N)=O)=C(/C)c1ccc(Cl)cc1 | 150 | 300 | 200 | 550 | 20.9 |  |
| C/C(C(=O)NC1CC1)=C(/C)c1ccc(Cl)cc1 | 150 | >800 | 350 | 300 | 11.4 |  |
| C/C(C(=O)NC1CC1)=C(\C)c1ccc(Br)cc1 |  | 450 | 300 | 600 | 52.4 | MED [6]: Absent; Tremors [9]: Absent |
| C=CCNC(=O)/C(C)=C(\C)c1cccc(C(F)(F)F)c1 | 140 | 350 | 150 | 400 |  | ED50 [13]: Not checked |
| C/C(C(=O)NC1CC1)=C(/C)c1ccccc1 | 150 | 250 | 100 | 500 | 55.9 |  |
| C/C(C(N)=O)=C(/C)c1cccc(C(F)(F)F)c1 | 25 | 85 | 100 | 200 |  | ED50 [14]: inactive |
| C=CCNC(=O)/C(C)=C(\C)c1ccccc1 | 250 | 300 | 130 |  | 67 |  |
| C#CCNC(=O)/C(C)=C(\C)c1cccc(C(F)(F)F)c1 | 110 | 180 | 80 | 170 | 25.1 |  |
| O=C1NC(=O)C(c2ccccc2)(c2ccccc2)N1 [PHENYTOIN] | 250 |  | 150 |  | 9.11 | Passivity [15]: inactive |
